Laboratory results reported in article PMC8930943 (Clinical Drug Investigation, 2022).
Where “and” joins values, the source holds several entries; their conditions need not be identical. Identical values can stand only once. Entries after “also recorded” stand apart in the source; their conditions may differ. Like-named read-outs stand apart in the source and are kept apart here.

Assays:
[1] = cited from earlier work
[2] = cited from earlier work; remark: listed apart in the source
human plasma proteins = settings: independent of drug concentrations from 250 to 1000 ng/mL; cited from earlier work
[3] = single oral 45 mg dose of [14C] radiolabeled dacomitinib; cited from earlier work
Study 1 = assay type: in vivo, human
[4] = Assessment of safety and tolerability in Study 1 and Study 2; assay type: in vivo, human
In short: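 Single 30 mg oral dose given after a >8-h fast with 180 mL (Study 1) or 240 mL (Study 2) water. Safety was assessed from AEs, laboratory abnormalities, physical examination, vital signs and 12-lead ECGs taken after 10-min supine rest. ECG times: Study 1 at screening, predose, 6, 48 and 264 h; Study 2 at screening, predose, 6 h, 144 h and follow-up. Participants stayed in-house to 144 h, with follow-up on Days 8–10 and 12.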

Study 2 = assay type: in vivo, human
[5] = mild hepatic impairment, single oral dacomitinib 30 mg
[6] = Study 1 and Study 2, single oral dose of 30 mg
[7] = Study 2, severe hepatic impairment
[8] = severe hepatic impairment, single oral dacomitinib 30 mg

For `C=CC(=O)Nc1cc(Nc2nccc(-c3cn(C)c4ccccc34)n2)c(OC)cc1N(C)CCN(C)C` [osimertinib], the “decrease in AUC versus normal hepatic function” value ([1]; cancer patients with mild hepatic impairment (n = 7)) is listed as 63% and the “decrease in AUC versus normal hepatic function” value ([1]; cancer patients with moderate hepatic impairment (n = 5)) is listed as 68%.
In the case of `COc1cc2ncnc(Nc3ccc(F)c(Cl)c3)c2cc1NC(=O)/C=C/CN1CCCCC1` [Dacomitinib], the “correlation of concentrations with changes in corrected QT interval” value [2] is listed as “not found to correlate”, the “in vitro binding to human plasma proteins” value (human plasma proteins) is listed as “approximately 98%” and the “radioactivity recovered in feces” value [3] is listed as 79%. For the same compound, the “radioactivity recovered in feces as dacomitinib” value [3] was 20%, the “radioactivity recovered in urine” value [3] was 3% and the “radioactivity recovered in urine as dacomitinib” value [3] was less than 1%. For the same compound, the “adjusted GMR for Cmax,u (90% CI)” value (Study 1; Study 1, mild hepatic impairment vs normal hepatic function, printed as ratio) was 1.00 (90% CI 0.69–1.44), the “AUCinf and Cmax compared with normal hepatic function” value (Study 1; Study 1, mild hepatic impairment, single oral dacomitinib 30 mg) was “unchanged; also recorded: similar” and the “AUCinf decrease compared with normal hepatic function” value (Study 1; [5]) was 6%. The “Cmax increase compared with normal hepatic function” value (Study 1; [5]) was 3%, the “Cmax decrease compared with normal hepatic function” value (Study 1; moderate hepatic impairment, single oral dacomitinib 30 mg) was 20% and the AEs reported ([4]; Study 1, normal hepatic function or mild hepatic impairment groups) was “no AEs were reported”. The “serious AEs, discontinuations, treatment-related deaths” value [4, 6] was “no serious AEs, discontinuations due to study treatment, or treatment-related deaths”, the “vital signs, laboratory values, ECG measurements” value [4, 6] was “No clinically significant changes” and the AEs reported ([4]; Study 2, normal hepatic function or severe hepatic impairment groups) was “no AEs were reported”. For the same compound, the tolerability ([4]; single oral dose of 30 mg, healthy participants and participants with mild, moderate, or severe hepatic impairment) was “well tolerated”, the “AUCinf,u increase compared with normal hepatic function” value (Study 2; [7]) was 32% and the “Cmax,u increase compared with normal hepatic function” value (Study 2; [7]) was “approximately 69%”. For the same compound, the “adjusted GMR for Cmax,u (90% CI)” value (Study 2; Study 2, severe hepatic impairment vs normal hepatic function, printed as ratio) was 1.69 [90% CI 1.08–2.63] and the “AUCinf increase compared with normal hepatic function” value (Study 2; [8]) was 4% and 4.4%.
In the case of `O=C(/C=C/CN1CCCCC1)Nc1cc2c(Nc3ccc(F)c(Cl)c3)ncnc2cc1O` [PF-05199265, O-desmethyl dacomitinib], the “AUCinf decrease compared with normal liver function” value (Study 2; [8]) is reported as 19% and the “Cmax decrease compared with normal liver function” value (Study 2; [8]) is reported as 66%.
